Shown are actives, neighbours in structure and some others; about 0.79% of the full set was active somewhere.
hIAP inh = human IAP inhibition; purified IAP, CDP-Star luminescence, 30 min; inhibition, % at 10 µM; actives 0.12% (n = 330,000); AID 2544;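 active = inhibition reaching a set limit with compound at 10 µM in the primary screen, cut at about 35% in these data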;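 note: plate controls were DMSO wells with enzyme for no effect and no-enzyme buffer wells for full effect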
Target sequence (P09923 whole entry, looked up): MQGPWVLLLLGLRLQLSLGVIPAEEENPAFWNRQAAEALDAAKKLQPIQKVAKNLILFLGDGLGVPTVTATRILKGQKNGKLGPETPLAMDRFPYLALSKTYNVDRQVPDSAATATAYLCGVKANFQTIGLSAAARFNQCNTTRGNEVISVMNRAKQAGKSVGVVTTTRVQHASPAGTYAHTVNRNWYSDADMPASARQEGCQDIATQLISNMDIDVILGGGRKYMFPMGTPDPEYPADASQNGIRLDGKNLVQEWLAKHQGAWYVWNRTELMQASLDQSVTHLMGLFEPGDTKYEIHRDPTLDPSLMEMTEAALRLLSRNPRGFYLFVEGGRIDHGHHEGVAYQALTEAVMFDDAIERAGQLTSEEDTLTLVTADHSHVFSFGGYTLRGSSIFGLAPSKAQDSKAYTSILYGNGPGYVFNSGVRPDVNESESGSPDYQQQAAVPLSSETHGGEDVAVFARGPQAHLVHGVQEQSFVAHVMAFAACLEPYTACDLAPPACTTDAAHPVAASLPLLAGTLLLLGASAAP
hIAP act = increases human intestinal alkaline phosphatase activity | P09923 | purified human IAP, CDP-Star luminescence, 30 min; hits give high values; 1 = vehicle-only enzyme, 0 = enzyme-free background | activation factor at 10 µM | actives 0.16% (n = 330,000) | AID 2524;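 active = activation factor of the enzyme at least 2-fold when tested at 20 µM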
bIAP act = increases bovine intestinal alkaline phosphatase activity. purified bovine IAP, CDP-star luminescence, 30 min; hits give high values; fold of DMSO-control signal, blank-subtracted. activation factor at 20 µM. AID 1016. actives 0.17% (n = 200,000);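 active = activation factor of 2 or more at 20 µM, a signal rise over negative controls twice the positive control's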
mIAP inh = blocks mouse intestinal alkaline phosphatase; purified mouse IAP, CDP-Star luminescence, 30 min; inhibition, % at 10 µM; actives 0.2% (n = 330,000); AID 2806;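 active = inhibition of at least 40% at 10 µM in the primary screen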;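 note: plate controls were DMSO with enzyme for no effect and no enzyme wells for full effect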
mIAP activ = mouse IAP activation; actives 0.24% (n = 330,000); muIAP, CDP-Star luminescence, 30 min; hits give high values; 1 = vehicle-only enzyme signal, 0 = enzyme-free wells; activation factor at 10 µM;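 active = activation factor of at least 2 at 20 µM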
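System: mouse IAP enzyme. Reagent: CDP-Star chemiluminescent phosphatase substrate. Benchmarks: DMSO wells, no-enzyme wells. Times: 30 min enzyme-substrate-compound incubation at room temperature. Detection: luminescence from enzymatic CDP-Star hydrolysis. Doses: test compounds delivered from DMSO solution.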
bIAP inh = blocks bovine intestinal alkaline phosphatase activity. purified bovine IAP, CDP-star luminescence, 30 min. 190,000 tested, under 10 active. inhibition, % at 20 µM. AID 1019;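 active = over 50% inhibition of intestinal alkaline phosphatase at 20 µM in the single-dose screen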
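test system = bovine IAP enzyme | medium = DEA buffer 100 mM, pH 9.8, with MgCl2 1.0 mM, ZnCl2 0.02 mM | detection = luminescence | dosing = single compound dose of 20 µM, 2% DMSO final | incubation = 30 min reaction at room temperature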
* marks the source's active call; other numbers are inactive results; nt = not tested or not shown.

SMILES | hIAP inh | hIAP act | bIAP act | mIAP inh | mIAP activ | bIAP inh
CCc1ccc(OCC(=O)Nc2ccc(S(=O)(=O)Nc3ccccn3)cc2)cc1 | 8 | 0.92 | nt | 9 | 0.91 | nt
Cc1ccc(NC(=O)Nc2cc(S(=O)(=O)N(C)C)ccc2C)cc1 | -10 | 1.1 | 0.8 | -177 | 2.8* | 19
C=CCN1C(=O)C(CC(=O)NCC)SC1=Nc1ccccc1OC (stereo unspecified) | -16 | 1.2 | nt | -4 | 1 | nt
CCOc1ccc(N(CC(=O)NC2CCCCC2)C(=O)CCCC(=O)Nc2ccccn2)cc1 | 3 | 0.97 | nt | 7 | 0.93 | nt
COc1ccc(NC(=O)Nc2ccc3c(c2)C(=O)N([C@@H](C)CO)C[C@@H](C)[C@@H](CN(C)S(=O)(=O)c2cccs2)O3)cc1 | 2 | 0.98 | nt | -214 | 3.1* | nt
CN(C(=O)c1ccccc1-c1ccccc1C(=O)O)c1ccccc1 | 4 | 0.96 | nt | -11 | 1.1 | nt
CC(=O)NNc1ncnc2c1cnn2-c1ccc(C)cc1 | -206 | 3.1* | 1.3 | 18 | 0.81 | -28
CNC(=S)N(CCc1c(C)[nH]c2ccccc12)Cc1cccnc1 | 7 | 0.93 | nt | 6 | 0.94 | nt
COc1ccccc1N(C)S(=O)(=O)c1ccc(C(=O)NCC2CCCCC2)cc1 | 2 | 0.98 | nt | -4 | 1 | nt
CC(C)c1ccc(NC(=O)Cn2nnc(C(=O)NCc3ccco3)c2N)cc1 | 3 | 0.97 | nt | 0 | 1 | nt
Cn1c(=O)[nH]c(=O)c2c1nc(NCCCn1ccnc1)n2CCOc1ccccc1 | -14 | 1.1 | 3.9* | -7 | 1.1 | -290
CCN(CC(=O)Nc1cccc(F)c1)Cc1nc2ccccc2c(=O)[nH]1 | -43 | 1.4 | 1.8 | -7 | 1.1 | -78
O=C(C1CCCO1)N1CCN(C(=S)Nc2ccc(Cl)cc2)CC1 (stereo unspecified) | 7 | 0.93 | 2.4* | 4 | 0.96 | -142
COc1cc(/C=C2/C(=O)NN(c3cccc(F)c3)C2=O)ccc1OC(=O)c1ccco1 | 16 | 0.84 | 2.1* | 11 | 0.89 | -109
O=C(c1ccc2nsnc2c1)N1CCN(c2ccc([N+](=O)[O-])cc2)CC1 | -12 | 1.1 | nt | -3 | 1 | nt
Cc1cc(C)n2nc(SC(C)C(=O)N(C)c3ccccc3)nc2n1 (stereo unspecified) | -10 | 1.1 | nt | 0 | 1 | nt
O=C(CSc1nnc(NC(=O)C2CC2)s1)Nc1ccccc1Cl | -5 | 1.1 | nt | -3 | 1 | nt
Cc1ccc(NC(=O)CSc2nc3ccccc3c(=O)n2CCCN2CCCCC2)cc1C | -13 | 1.1 | 2.4* | -16 | 1.2 | -141
CC(=O)N1CCOc2ccc(S(=O)(=O)N3CCC(C(=O)Nc4ccc(C)cc4)CC3)cc21 | -36 | 1.4 | nt | -17 | 1.2 | nt
Cc1ccc(NC(=O)c2ncn(CC(=O)NCC(C)c3ccccc3)n2)cc1C (stereo unspecified) | nt | nt | nt | -4 | 1 | nt
Cc1cccc(NC(=O)C2C(c3ccccc3)C2(Cl)Cl)c1 (stereo unspecified) | -20 | 1.2 | 1 | -147 | 2.5* | 1
Cc1c(CCOC(=O)C23CC4CC(CC(C)(C4)C2)C3)sc[n+]1CC(=O)c1ccccc1 | 16 | 0.84 | 0.7 | 43* | 0.57 | 29
CCCCc1ccc(NC(=S)NCc2cccc(OC)c2)cc1 | 11 | 0.89 | 0.9 | -146 | 2.5* | 11
CN(c1ccccc1)S(=O)(=O)c1cccc(NC(=O)C2=NNC(=O)CC2)c1 | -2 | 1 | nt | -6 | 1.1 | nt
COc1ccc(C(CC(=O)Nc2cc(OC)cc(OC)c2)n2cccc2)cc1 (stereo unspecified) | -20 | 1.2 | 0.9 | -122 | 2.2* | 10
O=C(NCc1ccccc1)NCC12CC3CC(CC(C3)C1)C2 | -21 | 1.2 | 1 | -111 | 2.1* | -1
CC(=O)Nc1ccc(C2=NN(c3ccccc3)C(c3cccs3)C2)cc1 (stereo unspecified) | -16 | 1.2 | 1.3 | -131 | 2.3* | -29
S=C(Nc1ccc(Br)cc1)NC1CCCC1 | -18 | 1.2 | 1.1 | -107 | 2.1* | -11
COc1ccc(CCNC(=O)c2cc(-c3ccccc3O)n[nH]2)cc1OC | 6 | 0.94 | 2* | -91 | 1.9 | -104
Cc1ccc(C(O)c2nc3ccccc3n2C(C)C)cc1 (stereo unspecified) | 3 | 0.97 | 2.5* | -3 | 1 | -149
